This is an account of results in ChEMBL document CHEMBL1123946, “Cholecystokinin antagonists. Synthesis and biological evaluation of 4-substituted 4H-[1,2,4]triazolo[4,3-a][1,4]benzodiazepines” (J Med Chem, 1988).

Usually IC50 stands for the point on the concentration scale where inhibition reaches its midpoint. The term ED50 denotes the dose at which the effect has come halfway, by size or by number of responders.

A short description of experiment [1]: Displacement of [125I]CCK from Cholecystokinin receptor of guinea pig brain. Also on record: species or system Cavia porcellus. In short, it runs like this:
(§1)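 Membrane binding: [125I]-CCK-33 to rat pancreas and guinea pig cortex, and [125I]gastrin to guinea pig gastric glands. Values are the means of triplicate determinations.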
For orientation: Loss of bound radioactivity is the signal in a displacement assay; it reports binding, not function.

In experiment [2] the test system is Mus musculus. Kind of experiment: Effective dose for antagonism of CCK-8 inhibition of gastric emptying, 1 hr after oral administration. It counts as functional. The conditions noted are these: Stomach. In short, it runs like this: (§2)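 Mice were dosed orally in 0.5% methylcellulose vehicle (N ≥ 10/dose), 1 h, 4 h or 5 h before CCK-8 (80 μg/kg, sc). CCK-8 was given 5 min before a charcoal meal, and gastric emptying was then scored. ED50 is the dose protecting 50% of mice, from regression over at least three dose levels.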

Experiment [3] relates to Mus musculus. As to the kind of experiment: Effective dose for antagonism of CCK-8 inhibition of gastric emptying, 5 hr after oral administration. The note with it: Stomach. It counts as functional. The method in brief: as §2
The target of experiment [4] is T1, Cholecystokinin receptor type A (Rattus norvegicus, UniProt P30551).
T1 sequence (P30551 whole entry): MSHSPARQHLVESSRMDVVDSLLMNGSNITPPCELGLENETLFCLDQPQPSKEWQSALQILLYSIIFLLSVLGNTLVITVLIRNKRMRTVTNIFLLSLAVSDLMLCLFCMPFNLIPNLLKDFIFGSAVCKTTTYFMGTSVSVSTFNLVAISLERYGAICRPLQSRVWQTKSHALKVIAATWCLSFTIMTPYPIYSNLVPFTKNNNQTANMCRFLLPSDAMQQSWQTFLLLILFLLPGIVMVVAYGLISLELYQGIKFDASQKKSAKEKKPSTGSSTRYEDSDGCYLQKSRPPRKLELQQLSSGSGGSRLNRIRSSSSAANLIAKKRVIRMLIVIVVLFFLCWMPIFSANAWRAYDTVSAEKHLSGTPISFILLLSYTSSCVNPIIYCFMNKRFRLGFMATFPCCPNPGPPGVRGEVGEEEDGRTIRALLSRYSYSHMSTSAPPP
Kind of experiment: Displacement of [125I]CCK from Cholecystokinin receptor of rat pancreas. The method in brief:
as §1

Experiment [5] relates to Mus musculus. Kind of experiment: Effective dose for antagonism of CCK-8 inhibition of gastric emptying, 4 hr after oral administration. It is filed as functional. The conditions noted are these: Stomach. The method in brief: as §2
Experiment [6] is described as follows: Displacement of [125I]gastrin from guinea pig gastric glands.

Each structure is given as a SMILES string.

Turning to `Fc1ccccc1C1=N[C@H](Cc2c[nH]c3ccccc23)c2nnc(C(Cl)(Cl)Cl)n2-c2ccccc21`, the IC50 in experiment [1] is more than 100 µM. Turning to `O=C(NC1N=C(c2ccccc2F)c2ccccc2-n2cnnc21)c1cc2ccccc2[nH]1` (stereo not drawn), the median effective dose (ED50) came to 0.02 mg/kg in the experiment with Mus musculus [2] and 0.12 mg/kg in the experiment on Mus musculus [3]. In experiment [1], the IC50 was found to be 0.053 µM. Compound `O=C(Nc1ccc(Cl)cc1)NC1N=C(c2ccccc2)c2ccccc2-n2cnnc21` (stereo not drawn) had an IC50 in experiment [1] of 0.48 µM. Turning to `CN1C(=O)[C@@H](NC(=O)c2cc3ccccc3[nH]2)N=C(c2ccccc2)c2ccccc21` [DEVAZEPIDE], the values for the ED50 in the experiment with Mus musculus [2] and in the experiment with Mus musculus [3] were 0.04 mg/kg and 0.06 mg/kg, respectively.

For the compound `O=C(NC1N=C(c2ccccc2F)c2ccccc2-n2cnnc21)OCc1ccccc1` (stereo not drawn), in experiment [1], the IC50 stood at 8 µM. In the case of `Fc1ccccc1C1=N[C@H](Cc2c[nH]c3ccccc23)c2nnc(-c3ccccc3)n2-c2ccccc21`, the IC50 in experiment [1] is approximately 100 µM. Regarding `Cc1nnc2n1-c1ccc(Cl)cc1C(c1ccccc1)=NC2` [ALPRAZOLAM], the concentration for half-maximal inhibition (IC50) in experiment [1] is more than 100 µM; in experiment [4] it was 64 µM. In the case of `Fc1ccccc1C1=N[C@H](Cc2c[nH]c3ccccc23)c2nncn2-c2ccccc21`, the IC50 in experiment [1] is approximately 100 µM. Regarding `Cc1nnc2n1-c1ccccc1C(c1ccccc1F)=NC2NC(=O)c1cc2ccccc2[nH]1` (stereo not drawn), the ED50 in the experiment with Mus musculus [5] is 0.13 mg/kg; in the experiment with Mus musculus [2] it was 0.05 mg/kg. Further, the IC50 in experiment [1] worked out at 0.008 µM; in experiment [4], 0.0002 µM. On to `O=C(NC1N=C(c2ccccc2F)c2ccccc2-n2cnnc21)c1ccc(Cl)cc1` (stereo not drawn), for which the 50% effect level in the experiment with Mus musculus [2] (ED50) was put at a dose of 0.12 mg/kg. The compound further registered an IC50 in experiment [1] of 9.3 µM. `Cc1nnc2n1-c1ccccc1C(c1ccccc1)=NC2NC(=O)Nc1ccc(Cl)cc1` (stereo not drawn) yielded an IC50 in experiment [1] of 0.12 µM. This counts as sub-micromolar. As to `Cc1nnc2n1-c1ccccc1C(c1ccccc1F)=N[C@@H]2Cc1c[nH]c2ccccc12`, the results for the IC50 in experiment [6] and in experiment [1] were 12 µM and 39 µM, respectively. The values for the ED50 with Mus musculus [2] and in the experiment on Mus musculus [3] were 76 mg/kg and 200 mg/kg, respectively. `CN(C)Cc1nnc2n1-c1ccccc1C(c1ccccc1F)=N[C@@H]2Cc1c[nH]c2ccccc12` showed an IC50 in experiment [1] of approximately 100 µM. In the case of `Cc1nnc2n1-c1ccc(Cl)cc1C(c1ccccc1Cl)=NC2` [TRIAZOLAM], the IC50 is more than 100 µM in experiment [1] and 39 µM in experiment [4].

For `O=C(NC1N=C(c2ccccc2)c2ccccc2-n2cnnc21)OCc1ccccc1` (stereo not drawn), the IC50 in experiment [1] is 7.7 µM; in experiment [4] it was 0.1 µM.
